Source: PubChem BioAssay
SKKanGAS inh: blocks kanamycin growth of S. pyogenes SKKanGAS strain | BacTiter-Glo, 6 h | inhibition, % at 7.5 µM | 300,000 tested, 1.3% active;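 active = mean replicate score, as percent of positive control median, at least 50; inconclusive = mean below 50 but one replicate at or above 50; inactive = mean and every replicate below 50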;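 note: strain carries kanamycin resistance gene driven by streptokinase promoter and grows in 40 µg/ml kanamycin; loss of luminescence reflects streptokinase promoter inhibition or plain growth inhibition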
T cruzi inh: T. cruzi replication inhibition; T. cruzi beta-gal in NIH3T3, luminescence, 90 h; inhibition, % (no concentration beside the values); 300,000 tested, 1.4% active; AID 1885;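 active = mean inhibition across valid replicates above about 55%, limit read from the data; inconclusive = mean below that limit but half or more replicates reach it; inactive = mean below it, under half of replicates reach it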;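 note: signal also drops with host cell toxicity which is not excluded here; higher percent means less beta-gal luminescence so fewer parasites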
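Assay system: NIH/3T3 host cells with β-galactosidase reporter T. cruzi; input: 5,000 host fibroblasts per well; compound: single 50 nL compound addition per well in DMSO; timing: ≥90 h infection period, 3 h prior cell attachment; measured by: GalScreen β-gal luminescence, detergent lysis, 60 min; evaluation: percent inhibition of parasite-derived β-gal signal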
Mdm2 MdmX PPI: inhibitors of human Mdm2/MdmX interaction; O15151+Q00987; SaOS-2 split-luciferase Mdm2/MdmX complementation, luminescence; inhibition, % at 8 µM; 330,000 tested, 3% active; AID 485346;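 active = inhibition of at least 50% at 8 µM in the primary screen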
Target sequence (O15151 whole entry, looked up): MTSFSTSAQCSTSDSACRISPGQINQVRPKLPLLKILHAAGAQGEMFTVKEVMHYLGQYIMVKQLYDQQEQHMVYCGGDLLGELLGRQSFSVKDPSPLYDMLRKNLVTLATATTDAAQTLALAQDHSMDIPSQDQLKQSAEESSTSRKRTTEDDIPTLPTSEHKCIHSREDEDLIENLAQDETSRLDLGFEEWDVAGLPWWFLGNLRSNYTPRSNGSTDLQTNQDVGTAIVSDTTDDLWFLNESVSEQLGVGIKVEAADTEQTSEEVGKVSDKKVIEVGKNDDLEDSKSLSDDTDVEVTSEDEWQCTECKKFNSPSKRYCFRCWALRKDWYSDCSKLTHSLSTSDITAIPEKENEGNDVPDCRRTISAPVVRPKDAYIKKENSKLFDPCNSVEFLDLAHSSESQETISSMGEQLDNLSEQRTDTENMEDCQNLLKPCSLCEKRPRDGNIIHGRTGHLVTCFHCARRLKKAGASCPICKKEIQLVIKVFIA
Target sequence (Q00987 whole entry, looked up): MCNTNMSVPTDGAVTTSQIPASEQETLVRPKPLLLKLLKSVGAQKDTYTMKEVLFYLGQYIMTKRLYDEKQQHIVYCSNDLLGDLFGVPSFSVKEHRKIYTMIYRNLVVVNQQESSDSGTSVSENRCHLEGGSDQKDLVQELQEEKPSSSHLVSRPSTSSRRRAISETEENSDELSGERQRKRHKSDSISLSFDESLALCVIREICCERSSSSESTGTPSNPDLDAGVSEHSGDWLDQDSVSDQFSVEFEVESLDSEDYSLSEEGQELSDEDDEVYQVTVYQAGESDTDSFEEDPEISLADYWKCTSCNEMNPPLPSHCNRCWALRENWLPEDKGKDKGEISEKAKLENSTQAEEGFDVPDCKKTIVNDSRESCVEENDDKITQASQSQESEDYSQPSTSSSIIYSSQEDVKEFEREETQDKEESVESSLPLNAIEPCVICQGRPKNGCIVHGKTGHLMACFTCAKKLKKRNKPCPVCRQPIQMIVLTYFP
Beta cell apopt: beta cell apoptosis inhibition. AID 435005. INS-1E cytokine-induced death, ATP luminescence, 48 h; percent of positive-control rescue, neutral wells zero. protection from apoptosis, % (concentration not given with the values). 300,000 tested, 0.8% active;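 active = Every replicate reaches about 75%, or at least half do and their mean reaches it too, limit read from the data; inconclusive = At least half of replicates reach the limit but their mean does not; inactive = Under half of replicates reach the limit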;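 note: higher means more ATP so stronger rescue from cytokine killing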
Calb FLC: affects C. albicans growth with fluconazole; AID 1979; C. albicans CaCi-2 (fluconazole-resistant clinical isolate) + fluconazole, Alamar Blue growth, 48 h; 300,000 tested, 0.57% active; growth inhibition, % (no concentration beside the values);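 active = growth inhibition above about 58% in most replicates, limit read from the data, passing the limit was not always enough; inconclusive = exactly half the replicates above a set limit; inactive = most replicates below a set limit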;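 note: all wells also contain fluconazole at 8 µg/ml as a sub-toxic cotreatment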
CSC inhib: cancer stem cell inhibition. cancer stem cell-like cells viability, luminescence. inhibition, % at 7.5 µM. 300,000 tested, 1.1% active. AID 2717; in the data active = inhibition above about 75%; inconclusive = no clear call, values can overlap the other calls; tested in HMLE shEcad cells
Each line names hits and unclear results; the compound was inactive in the other large screens. Sampled rows, rich in hits. Any-hit rate of the full collection: about 5.7%.

O=C(CCCn1cnc([N+](=O)[O-])n1)Nc1cccc(Cl)c1Cl	none
Cc1cc2oc(=O)cc(CNc3ccccc3F)c2cc1O	SKKanGAS inh 50.6, T cruzi inh 58.6
COc1cc(CN2CCCCC2)ccc1OCc1ccccc1	T cruzi inh 82
CCn1cc(S(=O)(=O)Nc2ccccc2C(F)(F)F)cn1	none (no result: Beta cell apopt)
CC(Oc1ccc(F)cc1)C(=O)Nc1cc(S(=O)(=O)N2CCCCC2)ccc1N1CCOCC1 (configuration not stated)	none
COc1cccc(C(=O)NC(=S)Nn2cnnc2)c1OC	none
Cc1ccnc(SCC(=O)Nc2sc3c(c2C#N)CCCC3)n1	Beta cell apopt 106.3
N#CC1=C2Sc3ccccc3N2CCCC1=O	none
COc1cccc(NCc2cc(=O)oc3cc(-c4ccccc4)c(O)cc23)c1	SKKanGAS inh 109.6
O=C(COc1ccc(F)cc1)Nc1cc(S(=O)(=O)N2CCCCC2)ccc1N1CCCCC1	T cruzi inh 55
COC(=O)c1c(-c2cccs2)csc1NC(=O)c1cccnc1	Calb FLC 94.8
CCSc1nnc(NC(=O)c2nc(-c3ccccc3)n(-c3ccccc3)n2)s1	SKKanGAS inh 62.5 (no result: CSC inhib)
C/C(=N\N=C(/C)c1cccc(N)c1)c1cccc(N)c1	none (no result: Beta cell apopt)
COc1ccc(-c2c(C(F)(F)F)[nH]n3c(=O)cc(-c4ccccc4)nc23)cc1	SKKanGAS inh 56, CSC inhib 92
CC(C)(C)OC(=O)NCc1ccc(CNC(=O)c2[nH]cnc2C(=O)NCC(=O)OCc2ccccc2)cc1	none
COc1ccc(-c2nc(-c3ccccn3)ncc2S(C)(=O)=O)cc1	none
Cc1[nH]n(-c2ncc(-c3ccc(Cl)cc3)s2)c(=O)c1C(c1ccc(Cl)cc1)C(C#N)C#N (configuration not stated)	SKKanGAS inh 97, CSC inhib 96
O=C(NCc1ccco1)c1cc2ccc(O)cc2oc1=O	SKKanGAS inh 60
Cc1cc(C(=O)COC(=O)c2ccccc2NCCO)c(C)n1CC1CCCO1 (configuration not stated)	none
COC(=O)c1ccc(C2Nc3cccc4cccc(c34)N2)cc1	T cruzi inh 66.6
O=C(NC(=S)Nc1ccccc1O)c1ccc(Cl)cc1Cl	Calb FLC 111 (no result: Beta cell apopt)
O=C(O)CCC(=O)Nc1ccc(N=Nc2ccccc2)cc1	none (no result: Mdm2 MdmX PPI, Beta cell apopt, CSC inhib)
Cc1c(C(=O)Nc2ccncc2)sc2nc(-c3ccccc3)cn12	none
O=C(Nc1cccnc1)c1cccnc1	Beta cell apopt 104.9
COc1cccc(OCCNC(=O)c2cc([N+](=O)[O-])cc([N+](=O)[O-])c2)c1	T cruzi inh 61
Cc1cc(C)c2c(N)c(C(=O)c3cccc(Cl)c3)sc2n1	none
O=C(Nc1nnc(-c2ccc3c(c2)OCCO3)o1)c1ccc(Cc2ccccc2)cc1	SKKanGAS inh 102 (no result: Beta cell apopt, CSC inhib)
Cc1ccc(NC(=O)CS(=O)CC(=O)Nc2ccccc2-c2ccc(C)o2)cc1 (configuration not stated)	none
CC[C@H]1OC(=O)[C@H](C)[C@@H](O[C@H]2C[C@@](C)(OC)[C@@H](O)[C@H](C)O2)[C@H](C)[C@@H](O[C@@H]2O[C@H](C)C[C@H](N(C)C)[C@H]2O)[C@](C)(O)C[C@@H](C)C(=NOCOCCOC)[C@H](C)[C@@H](O)[C@]1(C)O	SKKanGAS inh 107 (no result: Calb FLC)
CCN(CC(=O)NC(C)(C)C)Cc1cc(=O)n2c(-c3ccccc3)csc2n1	none
O=C(CSc1cccc2cccnc12)Nc1ccc(S(=O)(=O)N2CCOCC2)cc1	T cruzi inh 63
Cc1cc(N2CCC(C)CC2)n2ncc(-c3ccccc3)c2n1	none
COc1ccc(COC(=O)c2ccc(C)c(S(=O)(=O)N3CCOCC3)c2)cc1F	none
NC(=S)NNc1cccc(Cl)c1	Calb FLC 85
Cc1c(C(=O)NNC(=O)c2ccccc2O)oc2ccc(Br)cc12	SKKanGAS inh 107.6 (no result: Mdm2 MdmX PPI, Calb FLC)
CCOC(=O)c1c(C(=O)OCC)c(C)n(CCc2ccc(OC)c(OC)c2)c1C	none
COc1ccc(OC)c(Nc2nc3ccc(C)cc3n3cnnc23)c1	none
COc1ccc(N2CCN(C(=O)c3sc4ncn(CC(=O)N5CCCCC5C)c(=O)c4c3C)CC2)cc1 (configuration not stated)	none
O=C(Cc1csc(NC(=O)Nc2cccc(Cl)c2)n1)NCc1ccccn1	SKKanGAS inh 86 (no result: CSC inhib)
O=C(COc1ccc(Br)cc1)N1CCN(c2ncccn2)CC1	none (no result: SKKanGAS inh, T cruzi inh, Beta cell apopt, Calb FLC, CSC inhib)
CCCn1c(SCC(=O)N(C2CCCCC2)C2CCS(=O)(=O)C2)n[nH]c1=O (configuration not stated)	none (no result: SKKanGAS inh, T cruzi inh, Calb FLC, CSC inhib)
CC(=O)NCCSc1ccc(S(=O)(=O)N2CCCC2)cn1	none (no result: SKKanGAS inh, T cruzi inh, Calb FLC, CSC inhib)
COc1ccc(NC2=Nc3ccccc3N3C2=Nc2c(c(C)nn2-c2ccc(C)cc2)C3c2cccnc2)cc1 (configuration not stated)	Calb FLC 119 (no result: SKKanGAS inh)
Cc1c(Cc2ccccc2)c(=O)oc2c(O)c(O)ccc12	Calb FLC 108 (no result: Beta cell apopt, CSC inhib)
COc1ccc(OC)c(S(=O)(=O)Nc2ccc(O)c3ccccc23)c1	Beta cell apopt 103
COc1ccc(OC)c(C2=Nn3c(nnc3-c3cc(OC)c(OC)c(OC)c3)SC2)c1	none
CCSc1ncc(Cl)c(C(=O)Nc2ccccc2Cl)n1	none
CC(C)Cc1nnc(NC(=O)CCC(=O)N2CC(C)CC(C)C2)s1 (configuration not stated)	none
Cc1occc1-c1nnc(-c2cc([N+](=O)[O-])cc([N+](=O)[O-])c2)o1	T cruzi inh 66
CCOc1ccc(CCNC(=O)COC(=O)c2nc3nc(C)cc(C)n3n2)cc1OCC	none
COc1cc2c(cc1OC)C(=O)N1[C@H]3c4ccccc4OC[C@@H]3[C@H](c3ccccc3)[C@]1(C)C(=O)N2	none (no result: SKKanGAS inh, T cruzi inh, Calb FLC)
O=C(NCc1cccnc1)c1ccc(-c2cc3ccccc3oc2=O)cc1	Beta cell apopt 101
CCN(CC)S(=O)(=O)c1ccc(/C=C/C(=O)OCC(=O)Nc2ccc(S(N)(=O)=O)cc2)cc1	none
C[C@]12CCC(O)CC1=CCC1C2CC[C@]2(C)/C(=N\NC(N)=S)CCC12 (some centres not stated)	T cruzi inh 65.8
COc1cc(/C=N/NC(=O)c2ccncc2)ccc1OC(=O)c1ccccc1Cl	none
CCCc1nc(SC)[nH]c(=O)c1C	none
CN(C)S(=O)(=O)N1CCC(n2nccc2NC(=O)CCCc2ccccc2)CC1	none
COc1ccc(OC)c(NC(=O)c2cccc(Cn3cc(Br)c([N+](=O)[O-])n3)c2)c1	T cruzi inh 64 (no result: Beta cell apopt)
COCCN=C1NN=C(c2cc(C)n(CC3CCCO3)c2C)CS1 (configuration not stated)	none
COc1ccc(C(C)(C)C)cc1NC(=O)Nc1ccc2c(c1)OCO2	CSC inhib 83
O=C(Cc1ccccc1)NC(NC(=S)Nc1cc(Cl)ccc1Cl)C(Cl)(Cl)Cl (configuration not stated)	none
COc1ccccc1COCC(O)CN1CCN(S(=O)(=O)c2cccc(F)c2)CC1 (configuration not stated)	none (no result: SKKanGAS inh, T cruzi inh, Calb FLC)
CC(=O)Nc1ccc(NC(=O)CCCN2C(=O)c3ccccc3C2=O)cc1	Calb FLC 108
c1ccc(-c2csc(Nc3cccnc3)n2)nc1	none
COc1cnc(-c2ccccn2)nc1Sc1cccc(Cl)c1	SKKanGAS inh 67, Calb FLC 91
CCOC(=O)C1=C(C)NC(C)=C(C(=O)OCC)C1C(=O)OCC(=O)N(CC)C1CCS(=O)(=O)C1 (configuration not stated)	none
